Measured values from ChEMBL document CHEMBL1145113, “Synthesis and crystal structures of substituted benzenes and benzoquinones as tissue factor VIIa inhibitors” (J Med Chem, 2003).

Key:
[1] = target: Coagulation factor X (Homo sapiens, UniProt P00742); assay: Inhibitory activity against coagulation factor X was determined
Procedure, shortened: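 Human factor Xa at 0.3 nM with 0.15 mM S-2765 in 50 mM Tris-HCl pH 8.0, 100 mM NaCl, 0.1% BSA. A405 background was read immediately, then hydrolysis rate (p-nitroaniline release at 405 nm) after 60 min at room temperature. Seven concentrations in duplicate; % inhibition vs control; IC50 by four-parameter logistic fit.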

[2] = target: T1, Coagulation factor VII (Homo sapiens, UniProt P08709); assay: Inhibitory activity against coagulation factor VII was determined
T1 sequence (P08709 whole entry): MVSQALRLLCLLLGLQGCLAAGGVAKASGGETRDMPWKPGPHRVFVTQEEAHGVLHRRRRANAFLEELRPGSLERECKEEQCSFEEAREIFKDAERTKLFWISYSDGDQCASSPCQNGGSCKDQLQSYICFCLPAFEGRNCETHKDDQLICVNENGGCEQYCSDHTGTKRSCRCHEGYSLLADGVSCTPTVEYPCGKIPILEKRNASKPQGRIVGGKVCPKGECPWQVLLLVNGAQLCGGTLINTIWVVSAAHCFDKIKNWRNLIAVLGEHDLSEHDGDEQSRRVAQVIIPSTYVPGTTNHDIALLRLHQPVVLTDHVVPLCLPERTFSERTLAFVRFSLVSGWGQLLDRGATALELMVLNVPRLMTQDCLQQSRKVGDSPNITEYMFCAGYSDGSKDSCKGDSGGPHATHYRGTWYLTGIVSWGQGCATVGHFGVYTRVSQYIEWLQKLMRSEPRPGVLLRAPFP

[3] = system: Thrombin (Homo sapiens); assay: Inhibitory activity against thrombin was determined at a concentration of 30 uM

Sequence of Coagulation factor X (P00742 41-179 limits assumed): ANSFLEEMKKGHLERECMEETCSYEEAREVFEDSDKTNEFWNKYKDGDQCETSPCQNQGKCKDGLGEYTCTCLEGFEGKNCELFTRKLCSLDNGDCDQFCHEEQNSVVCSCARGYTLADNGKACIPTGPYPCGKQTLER
Sequence of Coagulation factor X (P00742 235-488 limits assumed): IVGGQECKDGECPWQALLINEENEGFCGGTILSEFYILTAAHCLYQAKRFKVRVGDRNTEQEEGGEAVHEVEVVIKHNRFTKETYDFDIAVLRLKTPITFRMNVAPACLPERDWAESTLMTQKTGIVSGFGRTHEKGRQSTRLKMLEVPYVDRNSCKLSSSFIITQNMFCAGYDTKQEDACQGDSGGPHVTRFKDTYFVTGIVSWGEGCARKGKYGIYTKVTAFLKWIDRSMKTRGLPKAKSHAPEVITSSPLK

SMILES | IC50 [1] [µM] | IC50 [2] [µM] | inhibition [3] [%]
CN(C)c1ccc(CNC(=O)c2cc(NS(=O)(=O)Cc3ccccc3)ccc2Sc2ccccc2)cc1 | > 30 | > 30 | 
O=C(Cc1c(F)ccc(NS(=O)(=O)Cc2ccccc2)c1F)NCc1ccncc1 |  | > 30 | 
CC(C)Nc1ccc(-c2ccccc2)c(CC(=O)NCc2ccc(C(=N)N)cc2)c1O | > 30 | 2.5 | 
N=C(N)c1ccc(CNC(=O)Cc2c(-c3ccccc3)ccc(NCCc3ccccc3)c2F)cc1 | > 30 |  | 
N=C(N)c1cccc(CNC(=O)Cc2c(F)ccc(NS(=O)(=O)Cc3ccccc3)c2F)c1 |  | > 30 | 
N=C(N)c1ccc(CNC(=O)Cc2c(F)ccc(NS(=O)(=O)Cc3ccccc3)c2F)cc1 | > 30 | > 30 | 
N=C(N)c1ccc(CNC(=O)Cc2c(-c3cccc(N)c3)ccc(NCc3ccccc3)c2F)cc1 |  | 0.5 | 
COc1c(NC(C)C)ccc(-c2ccccc2)c1CC(=O)NCc1ccc(C(=N)N)cc1 | > 30 |  | 
O=C(NCC1CCNCC1)c1cc(NS(=O)(=O)Cc2ccccc2)ccc1Sc1ccccc1 |  | > 30 | 
N=C(N)c1ccc(CNC(=O)Cc2c(-c3ccccc3)ccc(NCCc3ccccc3)c2O)cc1 | > 30 |  | 
O=C(Cc1c(F)ccc(NS(=O)(=O)Cc2ccccc2)c1F)NCCCn1ccnc1 | > 30 | > 30 | 
N=C(N)c1ccc(CNC(=O)c2cc(NS(=O)(=O)Cc3ccccc3)ccc2Sc2ccccc2)cc1 | > 30 | > 30 | 22
CC(C)Nc1ccc(-c2cccc(N)c2)c(CC(=O)NCc2ccc(C(=N)N)cc2)c1F | > 30 |  | 
N=C(N)NCCCCCNC(=O)Cc1c(F)ccc(NS(=O)(=O)Cc2ccccc2)c1F | > 30 | > 30 | 
O=C(NCc1ccncc1)c1cc(NS(=O)(=O)Cc2ccccc2)ccc1Sc1ccccc1 | > 30 | > 30 | 
CN(C)c1ccc(CNC(=O)Cc2c(F)ccc(NS(=O)(=O)Cc3ccccc3)c2F)cc1 |  | > 30 | 
N=C(N)c1ccc(CNC(=O)Cc2c(F)ccc(NCCc3ccccc3)c2F)cc1 | > 30 |  | 
O=C(Cc1c(F)ccc(NS(=O)(=O)Cc2ccccc2)c1F)NCC1CCNCC1 | > 30 | > 30 | 
